For test [1], the target named is T1, Interleukin-15 (Homo sapiens, UniProt P40933). In words: Binding affinity to recombinant human IL-15 assessed as dissociation constant by SPR analysis. A digest of the protocol:
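IL-15 covalently immobilized on sensor chip; compounds flowed at increasing concentrations and binding monitored by surface plasmon resonance; Kd derived from direct interaction.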
(In general: Surface plasmon resonance follows binding to a sensor surface in real time, without labels.)

The target of a further test is Interleukin-2 (Homo sapiens, UniProt P60568). Briefly: Inhibition of IL2-induced STAT5 phosphorylation in human NK92 cells incubated for 30 mins followed by IL-2 stimulation and measured after 1 hr by alphascreen assay. (Bead proximity is the source of the signal in Alpha formats.)
For test [2], the target named is T1, Interleukin-15. Briefly: Inhibition of IL-15-induced STAT5 phosphorylation in human NK92 cells incubated for 30 mins followed by IL-15 stimulation and measured after 1 hr by alphascreen assay.

Chain of Interleukin-2 (P60568 whole entry): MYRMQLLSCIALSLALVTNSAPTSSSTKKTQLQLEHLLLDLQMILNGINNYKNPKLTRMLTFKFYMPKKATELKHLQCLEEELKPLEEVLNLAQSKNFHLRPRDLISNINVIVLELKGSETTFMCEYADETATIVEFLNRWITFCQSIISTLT
T1 sequence (P40933 whole entry): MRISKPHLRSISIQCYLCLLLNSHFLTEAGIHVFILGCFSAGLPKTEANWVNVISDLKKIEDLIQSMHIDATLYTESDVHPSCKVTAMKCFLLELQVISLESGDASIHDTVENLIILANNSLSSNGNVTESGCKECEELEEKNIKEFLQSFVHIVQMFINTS

One may read the Kd as the free concentration of one partner at which half of the binding sites on the other are occupied at equilibrium, for simple one-to-one binding. The IC50 is the concentration at which inhibition is half-maximal. Low values mean higher potency, high ones lower potency. `Cn1c(Cc2n[nH]c(=O)c3ccccc23)nnc1SCCCCCCCC(=O)Nc1ccc(Cl)cc1Cl`: at Interleukin-15 [1], the Kd result is recorded as “Not Active”. Further, the IC50 against Interleukin-2 was more than 30 µM; at Interleukin-15 [2], 20 µM.
For `Cn1nc(Cc2nnc(SCCCCCCCC(=O)Nc3ccc(Cl)cc3Cl)n2CCC(=O)O)c2ccccc2c1=O`, the values for the IC50 against Interleukin-2 and on Interleukin-15 [2] were 14.3 µM and 9.5 µM, respectively.
With `Cn1nc(Cc2nnc(SCCCCCCCC(=O)Nc3ccc(Cl)cc3Cl)[nH]2)c2ccccc2c1=O`, the dissociation constant (Kd) on Interleukin-15 [1] (read-out: Kd) worked out at 2.4 µM. Also, the IC50 on Interleukin-2 amounted to 0.45 µM; on Interleukin-15 [2] it was 0.28 µM.
Take `Cn1c(Cc2nn(CCC(=O)O)c(=O)c3ccccc23)nnc1SCCCCCCCC(=O)Nc1ccc(Cl)cc1Cl`: the IC50 on Interleukin-15 [2] is more than 30 µM.
On to `Cn1nc(Cc2nnc(SCCCCCCCC(=O)Nc3ccc(Cl)cc3Cl)n2CCCO)c2ccccc2c1=O`, for which the IC50 at Interleukin-2 and against Interleukin-15 [2] was more than 30 µM throughout.
For `Cn1nc(Cc2nnc(SCC(=O)Nc3ccc(Cl)cc3Cl)n2CCC=O)c2ccccc2c1=O`, the values for the IC50 against Interleukin-2 and against Interleukin-15 [2] were 8.6 µM and 4.2 µM, respectively.
The like results for `Cn1c(Cc2nn(CCCO[Si](C)(C)C(C)(C)C)c(=O)c3ccccc23)nnc1SCCCCCCCC(=O)Nc1ccc(Cl)cc1Cl` were, in that order, more than 30 µM and more than 30 µM.
The like results for `CN(C)CCCn1nc(Cc2nnc(SCCCCCCCC(=O)Nc3ccc(Cl)cc3Cl)n2C)c2ccccc2c1=O` were, in that order, more than 30 µM and more than 30 µM.
Turning to `Cn1c(Cc2nn(CCC=O)c(=O)c3ccccc23)nnc1SCCCCCCCC(=O)Nc1ccc(Cl)cc1Cl`, the dissociation constant (Kd) at Interleukin-15 [1] (read-out: Kd) was determined as 7.8 µM. In addition, the results for the IC50 on Interleukin-2 and against Interleukin-15 [2] were 21.9 µM and 14.9 µM, respectively.
The compound `Cn1c(Cc2nn(CCC3OCCO3)c(=O)c3ccccc23)nnc1SCC(=O)Nc1ccc(Cl)cc1Cl` registered a 50% inhibitory concentration (IC50) against Interleukin-2 of more than 30 µM.
On to `Cn1c(Cc2nn(C)c(=O)c3ccccc23)nnc1SCC(=O)Nc1ccc(Cl)cc1Cl`, for which the figures for the IC50 at Interleukin-2 and at Interleukin-15 [2] were 7.7 µM and 4.5 µM, respectively.
For the compound `Cn1c(Cc2nn(CCC=O)c(=O)c3ccccc23)nnc1SCC(=O)Nc1ccc(Cl)cc1Cl`, the IC50 at Interleukin-2 is more than 30 µM; at Interleukin-15 [2], 20 µM.
Consider `Cn1c(Cc2nn(C)c(=O)c3ccccc23)nnc1SCCCCCCCC(=O)Nc1ccc(C(=O)c2ccccc2)cc1`, for which the equilibrium dissociation constant (Kd) on Interleukin-15 [1] (read-out: Kd) was 3.5 µM. In addition, the results for the half-inhibitory concentration (IC50) on Interleukin-2 and on Interleukin-15 [2] were 0.08 µM and 0.05 µM, respectively.
Take `Cn1nc(Cc2nnc(SCC(=O)Nc3ccc(Cl)cc3Cl)n2CCCO)c2ccccc2c1=O`: the 50% inhibitory concentration (IC50) against Interleukin-2 and at Interleukin-15 [2] was more than 30 µM throughout.
Regarding `Cn1nc(Cc2nnc(SCC(=O)Nc3ccc(Cl)cc3Cl)n2CCC(=O)O)c2ccccc2c1=O`, the IC50 on Interleukin-2 and against Interleukin-15 [2] was more than 30 µM in each case.
On to `Cn1c(Cc2nn(C)c(=O)c3ccccc23)nnc1SCCCCCCCC(=O)Nc1ccc(Cl)cc1Cl`, for which the equilibrium dissociation constant (Kd) on Interleukin-15 [1] (read-out: Kd) was 1.3 µM. Further, the results for the IC50 at Interleukin-2 and against Interleukin-15 [2] were 0.35 µM and 0.19 µM, respectively.
The like results for `Cn1nc(Cc2nnc(SCCCCCCCC(=O)Nc3ccc(Cl)cc3Cl)n2CCC=O)c2ccccc2c1=O` were, in that order, 5.9 µM, 0.96 µM and 0.71 µM.
`Cn1nc(Cc2nnc(SCCCCCCCC(=O)Nc3ccc(Cl)cc3Cl)n2CCCO[Si](C)(C)C(C)(C)C)c2ccccc2c1=O`: the half-maximal inhibitory concentration (IC50) against Interleukin-2 and against Interleukin-15 [2] was more than 30 µM in each case.
Take `CCOC(CCn1c(Cc2nn(C)c(=O)c3ccccc23)nnc1SCC(=O)Nc1ccc(Cl)cc1Cl)OCC`: the IC50 against Interleukin-2 and at Interleukin-15 [2] was more than 30 µM throughout.
In the case of `Cn1c(Cc2nn(CCCO)c(=O)c3ccccc23)nnc1SCCCCCCCC(=O)Nc1ccc(Cl)cc1Cl`, the Kd on Interleukin-15 [1] (read-out: Kd) is 3.9 µM. For the same compound, the IC50 at Interleukin-2 and against Interleukin-15 [2] was more than 30 µM in each case.
At Interleukin-2, `Cn1c(Cc2nn(CCCO)c(=O)c3ccccc23)nnc1SCC(=O)Nc1ccc(Cl)cc1Cl` showed an IC50 of more than 30 µM.
In the case of `CN(C)CCCn1nc(Cc2nnc(SCC(=O)Nc3ccc(Cl)cc3Cl)n2C)c2ccccc2c1=O`, the IC50 on Interleukin-2 and against Interleukin-15 [2] was more than 30 µM throughout.
For `Cn1c(Cc2nn(CCC(=O)O)c(=O)c3ccccc23)nnc1SCC(=O)Nc1ccc(Cl)cc1Cl`, the half-maximal inhibitory concentration (IC50) against Interleukin-2 and on Interleukin-15 [2] was more than 30 µM throughout.
For the compound `CN(C)CCCn1c(Cc2nn(C)c(=O)c3ccccc23)nnc1SCCCCCCCC(=O)Nc1ccc(Cl)cc1Cl`, the IC50 against Interleukin-2 and at Interleukin-15 [2] was more than 30 µM each time.

Values taken from ChEMBL document CHEMBL4819118, “Rational modification, synthesis and biological evaluation of N-substituted phthalazinone derivatives designed to target interleukine-15 protein” (Bioorg Med Chem, 2021).
